According to PMC10796979 (The Journal of Biological Chemistry, 2023):

T1: C3aR1 (Homo sapiens, UniProt Q16581)
T1 sequence (Q16581 1-482): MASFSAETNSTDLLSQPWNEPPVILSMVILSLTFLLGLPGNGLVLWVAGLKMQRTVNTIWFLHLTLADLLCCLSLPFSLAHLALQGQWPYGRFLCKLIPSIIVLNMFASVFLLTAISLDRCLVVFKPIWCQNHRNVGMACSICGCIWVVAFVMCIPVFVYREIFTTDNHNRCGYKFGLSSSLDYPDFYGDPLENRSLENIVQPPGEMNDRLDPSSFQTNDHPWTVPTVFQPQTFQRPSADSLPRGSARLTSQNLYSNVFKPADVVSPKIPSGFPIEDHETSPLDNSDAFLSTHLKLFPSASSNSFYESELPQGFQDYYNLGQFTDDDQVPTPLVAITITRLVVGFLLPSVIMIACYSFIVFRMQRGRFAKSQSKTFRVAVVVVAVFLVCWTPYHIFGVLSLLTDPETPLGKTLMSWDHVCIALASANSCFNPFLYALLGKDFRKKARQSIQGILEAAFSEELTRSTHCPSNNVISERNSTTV

T2: Complement C3a receptor 1 (C3aR1) fused to Rluc8 on the C-terminus (UniProt Q16581)
T2 sequence: T1 sequence (Q16581 1-482)


How the values were obtained:
C3aR1 [1] = biological target: T1, C3aR1; assay: Gi/o-mediated cAMP inhibition Glosensor assay; type: cell-based
C3aR1 [2] = biological target: T1, C3aR1; assay: C3aR1 β-arrestin1 recruitment BRET assay; type: cell-based
Outline: (§1)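 HEK293T co-transfected 1:3:15 with C-terminal Rluc8-tagged C3aR1, GRK2 and N-terminal Venus-β-arrestin1 or Venus-β-arrestin2, then plated overnight in DMEM with 1% dialyzed FBS. Cells washed, then test compound (3×) added in HBSS/HEPES buffer, pH 7.4. Coelenterazine h (5 μM final) added 15 min before reading at 485/530 nm, at time points up to 60 min, 37 °C. Net BRET was Venus/Rluc8 corrected against wells lacking Venus-arrestin, plotted against concentration.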

C3aR1 [3] = biological target: T1, C3aR1; assay: ELISA surface expression; type: cell-based
3T3-L1 adipocytes = assay: Lipolysis; type: cell-based; details: 30 min or 3 h incubation
Outline: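 3T3-L1 cells differentiated with insulin-containing medium and used 8–9 days after induction. Serum-starved in KRH buffer, then given ISO 50 nM plus test compound (10 nM to 1 μM) for 30 min or 3 h. Medium heat-inactivated at 60 °C for 20 min, then glycerol measured colorimetrically at 540 nm. Glycerol normalised to Bradford protein and expressed as fold over control in the same experiment. One-way ANOVA with Tukey.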

C3aR1 [4] = biological target: T1, C3aR1; assay: C3aR1 β-arrestin2 recruitment BRET assay; type: cell-based
Outline: as §1

C3aR1 [5] = biological target: T1, C3aR1; assay: C3aR1 G protein dissociation BRET assay; type: cell-based
Outline: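 HEK293T co-transfected 1:1:1:1 with Gα-Rluc8, Gβ1, GFP2-Gγ and C3aR1, repeated for each Gα subtype (i, o, z, s, olf, q, 11–15). Cells plated overnight in DMEM with 1% dialyzed FBS. Test compound (3×) added in duplicate in HBSS/20 mM HEPES/0.1% BSA/0.01% ascorbic acid, pH 7.4, for 60 min at 37 °C. Coelenterazine 400a (5 μM final) added for 15 min; read at 400/515 nm. GFP2/Rluc8 ratio fitted by log(agonist)-response; three independent experiments, mean and SEM.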

3T3-L1 cells = assay: Fluo-4 calcium influx assay in 3T3-L1 cells; type: cell-based
Outline: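 3T3-L1 cells plated at 60% confluency on collagen-coated chamber slides. Next day, medium replaced with HBSS and cells loaded with 2.5 μM Fluo-4 AM for 30 min. Single cells imaged every second for 3 min, with treatment added at 30 s; UTP served as positive control. AUC over the first 60 s taken after background removal, with each cell normalised to its basal intensity. Values were normalised to control and rescaled to 0–1.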

[6] = biological target: T2, Complement C3a receptor 1 (C3aR1) fused to Rluc8 on the C-terminus

activity in FSK-induced Gi/o-mediated cAMP inhibition (C3aR1 [1]) | β-arrestin1 recruitment potency compared to C3a63-77 (C3aR1 [2]) | β-arr2-dependent C3aR1 internalization compared to C3a63-77 (C3aR1 [3]) | β-arrestin2 recruitment potency compared to C3a63-77 (C3aR1 [4]) | fold more potent to cause G protein dissociation compared to C3a63-77 (C3aR1 [5]; Gi/o/z subtypes) [fold] | G protein dissociation at Gs, Gq or G12/13 subtypes (C3aR1 [5]; full screen panel of Gα proteins) | recruitment of Venus-β-arrestin1 to C3aR1-Rluc8 by BRET, EC50 of the agonist [6] [nM] | recruitment of Venus-β-arrestin2 to C3aR1-Rluc8 by BRET, EC50 of the agonist [6] [nM] | Molecule | potentiation of adrenergic (ISO)-induced lipolysis (3T3-L1 adipocytes) | G protein dissociation activity across Gi/o/z subtypes (C3aR1 [5]; all tested Gi/o/z subtypes) | induction of calcium influx by the compound alone (3T3-L1 cells)
shows agonist activity | more potent than C3a63-77 | more potent and efficacious | more potent than C3a63-77 | ~10 | no activity | – | – | NC(N)=NCCC[C@H](NC(=O)COCC(c1ccccc1)c1ccccc1)C(=O)O [SB290157] | did not potentiate | robust C3aR1 G protein dissociation agonist activity | does not induce calcium influx
– | – | – | – | – | – | 191 | 542 | TLQPPASSRRRHFHHALPPAR [mouse TLQP-21] | – | – | –
– | – | – | – | – | – | – | 3180 | TLQPPSALRRRHYHHALPPSR [human TLQP-21] | – | – | –
